Data from ChEMBL document CHEMBL2034886, “Anticancer and radiosensitizing evaluation of some new pyranothiazole-Schiff bases bearing the biologically active sulfonamide moiety” (Eur J Med Chem, 2012).

Columns and labels:
MCF7 [1] = assay: Cytotoxicity against human MCF7 cells assessed as surviving fraction at 10 uM after 48 hrs by sulforhodamine B assay; assay type: functional
Method in brief: (§1)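 SRB assay on MCF7 breast cancer cells plated at 10^4 cells/well for 24 h before treatment. Compounds were dissolved in DMSO, diluted with saline and tested at 10, 25, 50 and 100 in triplicate wells for 48 h at 37 °C under 5% CO₂. Cells were fixed and stained 30 min with 0.4% SRB in 1% acetic acid, washed four times with acetic acid, and the dye was recovered in Tris-EDTA and read on an ELISA reader. IC50 was taken from the survival curve.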

MCF7 [2] = assay: Cytotoxicity against human MCF7 cells assessed as surviving fraction at 25 uM after 48 hrs by sulforhodamine B assay; assay type: functional; method in brief: as §1
MCF7 [3] = assay: Cytotoxicity against human MCF7 cells assessed as surviving fraction at 50 uM after 48 hrs by sulforhodamine B assay; assay type: functional; design: unit not given here; method in brief: as §1
MCF7 [4] = assay: Cytotoxicity against human MCF7 cells assessed as surviving fraction at 100 uM after 48 hrs by sulforhodamine B assay; assay type: functional; method in brief: as §1
MCF7 [5] = assay: Cytotoxicity against human MCF7 cells after 48 hrs by sulforhodamine B assay; assay type: functional, cell-based; details: MCF7, 48 h; method in brief: as §1
MCF7 [6] = assay: Cytotoxicity against 8 Gy irradiated human MCF7 cells assessed as surviving fraction at 10 uM after 1 hr by clonogenic assay (reference value: 0.927 +/- 0.02); assay type: functional
Method in brief: (§2)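 MCF7 cells were treated with compound at 10, 25, 50 or 100 combined with one 8 Gy dose of ¹³⁷Cs gamma radiation at 1 Gy/min. Surviving fraction was measured 1 h after irradiation and given as mean ± SE relative to control, analysed by one-way ANOVA. IC50 was derived by nonlinear regression curve fitting.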

MCF7 [7] = assay: Cytotoxicity against 8 Gy irradiated human MCF7 cells assessed as surviving fraction at 25 uM after 1 hr by clonogenic assay (reference value: 0.927 +/- 0.02); assay type: functional; method in brief: as §2
MCF7 [8] = assay: Cytotoxicity against 8 Gy irradiated human MCF7 cells assessed as surviving fraction at 50 uM after 1 hr by clonogenic assay (reference value: 0.927 +/- 0.02); assay type: functional; method in brief: as §2
MCF7 [9] = assay: Cytotoxicity against 8 Gy irradiated human MCF7 cells assessed as surviving fraction at 100 uM after 1 hr by clonogenic assay (reference value: 0.927 +/- 0.02); assay type: functional; method in brief: as §2
MCF7 [10] = assay: Cytotoxicity against 8 Gy irradiated human MCF7 cells after 1 hr by clonogenic assay; assay type: functional, cell-based; details: MCF7, light or radiation study; method in brief: as §2
MCF7 [11] = assay: Ratio of doxorubicin IC50 to compound IC50 for human MCF7 cells; assay type: functional

SMILES	Activity (MCF7 [1]) [fraction]	Activity (MCF7 [2]) [%]	Activity (MCF7 [3])	Activity (MCF7 [4]) [%]	IC50 (MCF7 [5]) [µM]	Activity (MCF7 [6])	Activity (MCF7 [7])	Activity (MCF7 [8]) [fraction]	Activity (MCF7 [9])	IC50 (MCF7 [10]) [µM]	Ratio IC50 (MCF7 [11])
COc1ccc(C2C(C#N)=C(N)Oc3nc(Nc4ccc(S(N)(=O)=O)cc4)sc32)cc1 (stereo not drawn)	0.81	55	0.331	35	27.5	0.618 fraction (unitless)	0.346 fraction (of 1)	0.171	0.201 fraction (of control)	14.8	
COc1ccc(C2C(C#N)=C(/N=C/c3ccccc3)Oc3nc(Nc4ccc(S(N)(=O)=O)cc4)sc32)cc1 (stereo not drawn)	0.825	66.8	0.307	27.1	33.5						
COc1ccc(C2C(C#N)=C(/N=C/c3ccccc3Cl)Oc3nc(Nc4ccc(S(N)(=O)=O)cc4)sc32)cc1 (stereo not drawn)	0.541	32.3	0.36	46	10.2	0.453 fraction (unitless)	0.237 fraction (of 1)	0.135	0.119 fraction (of control)	9.11	3.1
COc1ccc(C2C(C#N)=C(/N=C/c3ccc(Cl)cc3)Oc3nc(Nc4ccc(S(N)(=O)=O)cc4)sc32)cc1 (stereo not drawn)	0.443	25.1	0.355	29	9.55	0.311 fraction (unitless)	0.217 fraction (of 1)	0.17	0.201 fraction (of control)	8.72	
COc1ccc(C2C(C#N)=C(/N=C/c3cccc(Br)c3)Oc3nc(Nc4ccc(S(N)(=O)=O)cc4)sc32)cc1 (stereo not drawn)	0.435	23.3	0.371	30.9	9.39	0.319 fraction (unitless)	0.211 fraction (of 1)	0.119	0.235 fraction (of control)	8.72	3.4
COc1ccc(C2C(C#N)=C(/N=C/c3ccc(F)cc3)Oc3nc(Nc4ccc(S(N)(=O)=O)cc4)sc32)cc1 (stereo not drawn)	0.845	55.1	0.38	44.3	28.9						
COc1ccc(C2C(C#N)=C(/N=C/c3ccc(Cl)cc3Cl)Oc3nc(Nc4ccc(S(N)(=O)=O)cc4)sc32)cc1 (stereo not drawn)	0.693	50.3	0.377	39.1	23.5						
COc1ccc(C2C(C#N)=C(/N=C/c3ccc([N+](=O)[O-])cc3)Oc3nc(Nc4ccc(S(N)(=O)=O)cc4)sc32)cc1 (stereo not drawn)	0.48	32.7	0.313	38.1	9.7	0.403 fraction (unitless)	0.201 fraction (of 1)	0.1	0.13 fraction (of control)	7.55	3.3
COc1ccc(C2C(C#N)=C(/N=C/c3ccc(N(C)C)cc3)Oc3nc(Nc4ccc(S(N)(=O)=O)cc4)sc32)cc1 (stereo not drawn)	0.792	70.1	0.347	37.8	36.2						
COc1ccc(C2C(C#N)=C(/N=C/C=C/c3ccccc3)Oc3nc(Nc4ccc(S(N)(=O)=O)cc4)sc32)cc1 (stereo not drawn)	0.828	60.1	0.242	37	28.9						
COc1ccc(C2C(C#N)=C(/N=C/c3ccc(O)cc3)Oc3nc(Nc4ccc(S(N)(=O)=O)cc4)sc32)cc1 (stereo not drawn)	0.872	63.8	0.37	30.7	34.5						
COc1ccc(C2C(C#N)=C(/N=C/c3ccc4c(c3)OCO4)Oc3nc(Nc4ccc(S(N)(=O)=O)cc4)sc32)cc1 (stereo not drawn)	0.814	66	0.419	39.3	38.2						
